Only some compounds are listed: those with a hit (about 2.3% of all), similar ones and a draw of the others.
DNMT1 block: human DNMT1 methyltransferase inhibitors, primary screen, biochemical, molecular beacon, fluorescence, HinP1I cleavage, uHTS; inhibition (reported as % activation of signal), % at 10 µM; 0.83% of 360,000 active; AID 588458, 2011; in the data active = inhibition above about 50%
SUMO1-SIM PPI: modulators of SUMO1 protein-protein interactions, primary screen, biochemical, uHTS; Small ubiquitin-related modifier 1 (Homo sapiens), P63165; SUMO1 binding to a labelled peptide, TR-FRET, 1 h; inhibition, % at 20 µM; 0.33% of 360,000 active; in the data active = inhibition above about 37%
Rpn11 block: Rpn11 (PSMD14) deubiquitinase inhibitors, primary screen, biochemical, fluorescence polarization, uHTS | 26S proteasome non-ATPase regulatory subunit 14 (Homo sapiens), O00487 | human 26S proteasome, Ub4-pepOG fluorescence polarization; 20S core pre-blocked with epoxomicin | inhibition, % at 20 µM | 0.59% of 360,000 active;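 active = inhibition at 20 µM, scaled to each plate's controls, above about 33%, limit read from the data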
Target sequence (O00487 whole entry, looked up): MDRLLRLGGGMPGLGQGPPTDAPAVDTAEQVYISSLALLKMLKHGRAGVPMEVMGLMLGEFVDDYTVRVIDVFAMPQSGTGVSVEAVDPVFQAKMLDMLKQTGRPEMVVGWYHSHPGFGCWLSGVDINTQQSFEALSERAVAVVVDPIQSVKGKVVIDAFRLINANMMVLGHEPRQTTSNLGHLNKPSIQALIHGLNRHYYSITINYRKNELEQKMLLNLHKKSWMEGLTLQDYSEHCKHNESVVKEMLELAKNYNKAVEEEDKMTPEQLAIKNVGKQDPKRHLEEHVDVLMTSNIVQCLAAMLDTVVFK
STEP inh: STEP phosphatase inhibitors, primary screen, biochemical, fluorescence intensity, uHTS. 0.25% of 360,000 active. inhibition, % at 20 µM. Tyrosine-protein phosphatase non-receptor type 5 (Homo sapiens), P54829. recombinant STEP, OMFP fluorogenic substrate;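 active = inhibition at 20 µM, scaled per plate between control wells, above about 37%, limit read from the data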;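 also: 0% = DMSO with enzyme and substrate and 100% = substrate only without enzyme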
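Measure: Control-normalized % inhibition with plate pattern correction | Test system: STEP phosphatase, cell-free reaction | Medium: pH 6.0 Bis-Tris with DTT and Tween 20 | Technique: Fluorescence, 480/540 nm | Times: Reaction 20 min, ambient temperature | Doses: Single compound dose of 20 µM, 1% DMSO final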
LMPTP inh: LMPTP phosphatase inhibitors, primary screen, biochemical, fluorescence intensity, uHTS. Low molecular weight phosphotyrosine protein phosphatase (Homo sapiens), P24666. recombinant LMPTP-A, OMFP fluorogenic substrate. inhibition, % at 20 µM. 0.22% of 360,000 active. AID 651560, 2012;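 active = compounds that cut the enzyme signal by at least half of the control window in the single-dose screen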;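 also: plate controls were DMSO wells with enzyme plus substrate for no effect and substrate without enzyme for full effect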
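Test system: LMPTP-A, protein tyrosine phosphatase of low molecular weight; Input: 0.625 nM enzyme; Incubation: 50 min dark incubation at room temperature; Signal: endpoint fluorescence intensity from OMFP dephosphorylation; Read-out basis: % inhibition versus control wells.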
Scp1 inh: Scp-1 phosphatase inhibitors, primary screen, biochemical, colorimetric, uHTS. inhibition, % at 20 µM. 0.88% of 340,000 active. Recombinant Scp1, phosphopeptide, malachite green phosphate absorbance;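 active = inhibition above about 50% at 20 µM, limit read from the data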;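 also: plate controls were DMSO wells with enzyme for no effect and wells lacking enzyme for full effect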
Target sequence (Q9GZU7 76-261 limits assumed): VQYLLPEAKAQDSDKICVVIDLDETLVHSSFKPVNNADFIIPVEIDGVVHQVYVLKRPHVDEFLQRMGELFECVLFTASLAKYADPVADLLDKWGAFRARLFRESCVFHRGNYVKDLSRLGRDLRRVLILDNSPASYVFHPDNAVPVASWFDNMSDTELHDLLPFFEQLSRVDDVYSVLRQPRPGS
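Test system: SCP-1 phosphatase catalytic domain, residues 76-261; measured by: colorimetric phosphate reagent with accelerator and stabiliser, absorbance at 630 nm; timing: enzyme reaction 45 min at room temperature, colour 5 min, stabilisation 30 min; also added: Phosphorylated 17-residue peptide substrate; compound dosing: one concentration, 20 µM, with 1.0% DMSO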
Scp-1 conf: Scp-1 phosphatase inhibitors, retest, confirmation, biochemical, colorimetric, single concentration; 61% of 2,500 active; recombinant SCP-1 catalytic domain, phosphate release, malachite green absorbance; shares compounds with Scp1 inh; inhibition, % at 20 µM;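 also: plate controls were DMSO with enzyme for no effect and buffer wells lacking enzyme for full effect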
MG interference: colorimetric readout interference by compounds, confirmation, artefact control for Scp-1 inhibitor project, biochemical, single concentration. AID 540313, 2011. Colorimetric interference counterscreen, malachite green absorbance 630 nm. apparent inhibition (interference), % at 20 µM. shares compounds with Scp1 inh. 2,500 tested, under 10 active;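 also: compounds added after enzyme reaction finished so only phosphate colour detection is probed; plate controls were DMSO wells with completed Scp-1 reaction for no effect and substrate wells lacking enzyme for full effect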
Scp-1 Tm shift: Scp-1 binding by thermal shift, confirmation, orthogonal assay for Scp-1 inhibitor project, biophysical, differential scanning fluorimetry. Recombinant SCP1, Sypro Orange thermal shift Tm. thermal shift relative to vanadate control, % at 40 µM. AID 540329, 2011. shares compounds with Scp1 inh. 25% of 1,500 active;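 active = substances whose mean melting-temperature shift, as a percentage of the reference inhibitor's shift, reaches about 5.3%, limit read from the data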;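 also: 0% = Tm of DMSO wells and 100% = Tm with sodium orthovanadate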
Beacon interf DR: spectral interference with molecular beacon fluorescence, dose response, artefact control for DNMT1 inhibitor project, biochemical, fluorescent molecular beacon; spectral interference counter-screen; 200 tested, under 10 active; AID 602382, 2012; IC50, µM; shares compounds with DNMT1 block; call rule not given here
DNMT1 confirm: DNMT1 methyltransferase inhibitor retest, confirmation, biochemical, molecular beacon, fluorescence, single concentration | shares compounds with DNMT1 block | DNMT1 molecular beacon HinP1I cleavage | inhibition, % at 10 µM | 8% of 2,300 active | AID 602385, 2012;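 active = average inhibition of at least 30% in the single-concentration confirmation test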
Beacon interf: beacon fluorescence artifact counter-screen; AID 602387; DNMT1 molecular beacon spectral interference counterscreen, fluorescence 485/520; 1% of 2,300 active; shares compounds with DNMT1 block; activation (fluorescence interference), % at 10 µM;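 active = activation of at least 30% at 10 µM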;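 also: DNMT1 catalytic domain with a HinP1I cleavage step and a FAM/dabcyl DNA beacon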
* hit, by the source's call; / = not tested or not shown.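 The calls were made as follows, unless noted: active = inhibition of at least 30% at 20 µM; inactive = the rest.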

SMILES | DNMT1 block | SUMO1-SIM PPI | Rpn11 block | STEP inh | LMPTP inh | Scp1 inh | Scp-1 conf | MG interference | Scp-1 Tm shift | Beacon interf DR | DNMT1 confirm | Beacon interf
COc1ccc(OCc2nnc3n2N=C(c2ccc(OC)cc2)CS3)cc1 | 1 | -1 | 5 | 0 | 0 | 0 | / | / | / | / | / | /
O=C(COC(=O)C1CC2C=CC1C2)NCc1ccco1 (stereo unspecified) | 89* | 2 | -7 | 4 | 4 | 71* | 70* | -5 | -3 | / | 14 | 8
O=C1COc2ccc(C(=O)COC(=O)/C=C/c3ccco3)cc2N1 | 57* | -13 | -11 | 8 | 16 | 59* | 57* | -10 | -14 | / | 5 | 3
O=C(Cn1c(=O)n(Cc2ccco2)c(=O)c2c3c(sc21)CCCCC3)Nc1ccccc1 | 93* | 14 | -7 | 5 | 21 | 74* | 44* | -29 | 7.9* | / | 13 | 2
CC1(CC(=O)N/N=C/c2cc([N+](=O)[O-])c(O)cc2O)OCCO1 | 69* | -14 | -4 | 14 | 69* | 69* | 64* | -4 | 6.1* | / | 2 | -3
NS(=O)(=O)c1ccc(CNC(=O)/C=C/c2ccco2)cc1 | 90* | 21 | 10 | 4 | 6 | 84* | 70* | -5 | 3 | / | 9 | 9
Cc1ccccc1Nc1nnc(SCC(=O)NC(=O)NCc2ccco2)s1 | 90* | 6 | -21 | 1 | 25 | 84* | 61* | -17 | 5 | / | 2 | 1
CCc1ccc(/C(C)=N/NC(=O)CNC(=O)/C=C/c2ccco2)cc1 | 92* | 108* | / | 24 | 9 | 94* | 65* | -12 | -14 | >99 | 69* | -6
O=C(CSc1nnc(COc2ccccc2Cl)o1)NC(=O)NCc1ccco1 | 72* | 20 | -11 | 4 | 34 | 76* | 44* | -7 | -8 | / | 1 | 4
